Source: ChEMBL document CHEMBL4689842, “EUbOPEN Chemogenomics Library wave 1” (2021)

Test system: U2OS
Assay: Multiplex assay against U2OS
Assay type: toxicity, cell-based
Details: human
How it was run: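 Per cents of healthy-nucleus cells form the tubulin, mitochondrial-mass and membrane-permeability phenotype values. Live cells were stained at seeding with Hoechst33342, BioTracker Green Microtubule Cytoskeleton Dye, MitoTracker Red and Annexin V Alexa Fluor 680. After compound addition they were imaged on a CQ1 microscope at 37°C and 5% CO2, and CellPathfinder machine-learning gating split them into Hoechst high-intensity objects or normal cells, normal cells into healthy, pyknosed or fragmented nuclei, and pyknosed cells into mitotic or apoptotic.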

[1] = 12 h, 1 µM, compound concentration 1 uM, replicate 1
[2] = 12 h, 1 µM, compound concentration 1 uM, replicate 2
[3] = 12 h, 10 µM, compound concentration 10 uM, replicate 1
[4] = 12 h, 10 µM, compound concentration 10 uM, replicate 2
[5] = 24 h, 1 µM, compound concentration 1 uM, replicate 1
[6] = 24 h, 1 µM, compound concentration 1 uM, replicate 2
[7] = 24 h, 10 µM, compound concentration 10 uM, replicate 1
[8] = 24 h, 10 µM, compound concentration 10 uM, replicate 2

Compound: Cl.Cn1c2c(c3ccc(Cl)c(Cl)c31)C(C#N)C1(CCNCC1)NC2=O (configuration not stated)
- Population Apoptotic (%) [1]: 30%
- Population Fragmented Nuclei (%) [1]: 2%
- Population Healthy Nuclei (%) [1]: 90%
- Population Hoechst High Intensity Objects (%) [1]: 1%
- Population Mitochondria Different-Phenotype (%) [1]: 14%
- Population Mitotic Cells (%) [1]: 69%
- Population Normal (%) [1]: 98%
- Population Pyknosed Nuclei (%) [1]: 7%
- Population Tubulin-Different-Phenotype (%) [1]: 19%
- Total Cell Count [1]: 137
- Population Apoptotic (%) [2]: 0%
- Population Fragmented Nuclei (%) [2]: 4%
- Population Healthy Nuclei (%) [2]: 94%
- Population Hoechst High Intensity Objects (%) [2]: 13%
- Population Membrane Permeable-Phenotype (%) [2]: 9%
- Population Mitochondria Different-Phenotype (%) [2]: 36%
- Population Mitotic Cells (%) [2]: 100%
- Population Normal (%) [2]: 86%
- Population Pyknosed Nuclei (%) [2]: 0%
- Population Tubulin-Different-Phenotype (%) [2]: 38%
- Total Cell Count [2]: 159
- Population Apoptotic (%) [3]: 56%
- Population Fragmented Nuclei (%) [3]: 20%
- Population Healthy Nuclei (%) [3]: 20%
- Population Hoechst High Intensity Objects (%) [3]: 3%
- Population Membrane Permeable-Phenotype (%) [3]: 53%
- Population Mitochondria Different-Phenotype (%) [3]: 80%
- Population Mitotic Cells (%) [3]: 43%
- Population Normal (%) [3]: 96%
- Population Pyknosed Nuclei (%) [3]: 58%
- Population Tubulin-Different-Phenotype (%) [3]: 96%
- Total Cell Count [3]: 183
- Population Apoptotic (%) [4]: 61%
- Population Fragmented Nuclei (%) [4]: 22%
- Population Healthy Nuclei (%) [4]: 27%
- Population Hoechst High Intensity Objects (%) [4]: 24%
- Population Membrane Permeable-Phenotype (%) [4]: 36%
- Population Mitochondria Different-Phenotype (%) [4]: 90%
- Population Mitotic Cells (%) [4]: 38%
- Population Normal (%) [4]: 75%
- Population Pyknosed Nuclei (%) [4]: 49%
- Population Tubulin-Different-Phenotype (%) [4]: 95%
- Total Cell Count [4]: 123
- Population Apoptotic (%) [5]: 40%
- Population Fragmented Nuclei (%) [5]: 4%
- Population Healthy Nuclei (%) [5]: 88%
- Population Hoechst High Intensity Objects (%) [5]: 1%
- Population Membrane Permeable-Phenotype (%) [5]: 5%
- Population Mitochondria Different-Phenotype (%) [5]: 13%
- Population Mitotic Cells (%) [5]: 60%
- Population Normal (%) [5]: 98%
- Population Pyknosed Nuclei (%) [5]: 6%
- Population Tubulin-Different-Phenotype (%) [5]: 26%
- Total Cell Count [5]: 129
- Population Apoptotic (%) [6]: 75%
- Population Fragmented Nuclei (%) [6]: 3%
- Population Healthy Nuclei (%) [6]: 93%
- Population Hoechst High Intensity Objects (%) [6]: 10%
- Population Membrane Permeable-Phenotype (%) [6]: 8%
- Population Mitochondria Different-Phenotype (%) [6]: 29%
- Population Mitotic Cells (%) [6]: 25%
- Population Normal (%) [6]: 89%
- Population Pyknosed Nuclei (%) [6]: 2%
- Population Tubulin-Different-Phenotype (%) [6]: 31%
- Total Cell Count [6]: 157
- Population Apoptotic (%) [7]: 85%
- Population Fragmented Nuclei (%) [7]: 37%
- Population Healthy Nuclei (%) [7]: 10%
- Population Hoechst High Intensity Objects (%) [7]: 16%
- Population Membrane Permeable-Phenotype (%) [7]: 92%
- Population Mitochondria Different-Phenotype (%) [7]: 100%
- Population Mitotic Cells (%) [7]: 14%
- Population Normal (%) [7]: 83%
- Population Pyknosed Nuclei (%) [7]: 52%
- Population Tubulin-Different-Phenotype (%) [7]: 92%
- Total Cell Count [7]: 231
- Population Apoptotic (%) [8]: 76%
- Population Fragmented Nuclei (%) [8]: 33%
- Population Healthy Nuclei (%) [8]: 17%
- Population Hoechst High Intensity Objects (%) [8]: 30%
- Population Membrane Permeable-Phenotype (%) [8]: 75%
- Population Mitochondria Different-Phenotype (%) [8]: 91%
- Population Mitotic Cells (%) [8]: 23%
- Population Normal (%) [8]: 69%
- Population Pyknosed Nuclei (%) [8]: 49%
- Population Tubulin-Different-Phenotype (%) [8]: 91%
- Total Cell Count [8]: 164
